ChEMBL document CHEMBL1759877, “Identification and evaluation of soft coral diterpenes as inhibitors of HIF-2α induced gene expression” (Bioorg Med Chem Lett, 2011)

Tests used:
[1] = Cytotoxicity against human 786-O cells by XTT assay; assay type: functional, cell-based; conditions: 786-0
[2] = target: Endothelial PAS domain-containing protein 1 (Homo sapiens, UniProt Q99814); experiment: Inhibition of HIF-2alpha activity in human 786-O cells by luciferase assay; assay type: cell-based
How it was run: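 Cells seeded at 5000 per well and allowed to attach overnight, then exposed to test samples or controls the next day. Incubation lasted one day so the HIF-2 signal could drop. Luciferin was then added to the cells and the luciferase signal read.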

Endothelial PAS domain-containing protein 1, sequence (Q99814 whole entry, the tested form may be a part): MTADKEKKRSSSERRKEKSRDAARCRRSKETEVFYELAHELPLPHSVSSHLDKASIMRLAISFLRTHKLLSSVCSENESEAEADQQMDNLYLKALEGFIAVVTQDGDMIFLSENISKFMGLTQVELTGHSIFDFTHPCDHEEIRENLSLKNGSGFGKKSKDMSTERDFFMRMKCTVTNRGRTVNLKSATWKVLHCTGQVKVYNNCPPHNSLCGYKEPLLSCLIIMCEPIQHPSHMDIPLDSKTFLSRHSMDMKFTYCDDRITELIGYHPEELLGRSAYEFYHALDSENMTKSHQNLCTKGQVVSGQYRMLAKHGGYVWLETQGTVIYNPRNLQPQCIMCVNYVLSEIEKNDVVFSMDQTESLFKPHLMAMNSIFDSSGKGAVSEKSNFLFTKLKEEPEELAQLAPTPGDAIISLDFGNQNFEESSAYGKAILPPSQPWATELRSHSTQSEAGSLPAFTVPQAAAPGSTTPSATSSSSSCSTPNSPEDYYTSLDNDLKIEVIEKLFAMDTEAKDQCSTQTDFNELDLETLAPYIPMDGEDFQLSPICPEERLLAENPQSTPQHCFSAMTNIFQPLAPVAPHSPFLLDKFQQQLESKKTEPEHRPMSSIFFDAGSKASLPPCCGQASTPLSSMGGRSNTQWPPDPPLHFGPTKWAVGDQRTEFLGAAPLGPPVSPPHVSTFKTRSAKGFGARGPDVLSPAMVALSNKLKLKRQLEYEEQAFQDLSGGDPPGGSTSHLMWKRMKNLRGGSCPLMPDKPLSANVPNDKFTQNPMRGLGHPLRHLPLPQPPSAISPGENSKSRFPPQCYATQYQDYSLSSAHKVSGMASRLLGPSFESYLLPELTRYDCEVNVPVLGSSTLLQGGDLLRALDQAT

SMILES	IC50 ([1]; Homo sapiens, read-out: IC50)	EC50 ([2]; read-out: EC50)	IC50 [1]	EC50 [2]
C=C1CC[C@H](OO)C(=C)CC[C@@H]2C([C@@H](OC(C)=O)[C@H](C=C(C)C)OC(C)=O)=CO[C@H](OC(C)=O)[C@@H]12	14.2 µM	11.8 µM		
C/C1=C\C=C(\C(C)C)CCC2=CCC[C@](C)(OC2=O)[C@H](O)CC1			Not Active	Not Active
COC(C)(C)/C1=C/C=C(\C)CC[C@H]2O[C@@]2(C)CC/C=C(\C)CC1 (relative stereo)	134 µM	149 µM		
C=C1CC/C=C(/C)CC[C@@H]2C([C@@H](OC(C)=O)[C@H](C=C(C)C)OC(C)=O)=CO[C@H](OC(C)=O)[C@@H]12	5.2 µM	3.4 µM		
C=C1C[C@@H](O)/C=C(/C)CC[C@@H]2C([C@@H](OC(C)=O)[C@H](C=C(C)C)OC(C)=O)=CO[C@H](OC(C)=O)[C@@H]12	26.3 µM	6.2 µM		
CC1=C2CC/C(C)=C/CC[C@]3(C)O[C@@H]3CC/C(C)=C/[C@H]2OC1	291 µM	183 µM		
C=C(C)/C1=C/C=C(\C)CC[C@@H](O)[C@]2(C)CCC=C(CC1)C(=O)O2 (relative stereo)			Not Active	Not Active
C=C(C)[C@@H]1CC(=O)/C(C)=C/CC/C(C)=C/CC[C@]2(C)O[C@@H]2C1	147 µM	108 µM		
C/C1=C\CC[C@]2(C)O[C@@H]2CC/C(C)=C/C=C(/C(C)(C)O)CC1			Not Active	Not Active
